From PubChem
SENP1 inh – inhibitors of human SENP1 SUMO protease catalytic domain; Q9P0U3; recombinant SENP1 catalytic domain, CyPet-SUMO1-YPet FRET cleavage; inhibition, % at 10 µM; 0.21% of 360,000 active;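 active means inhibition at least 30% at 10 µM, raw YFP signal under a set limit, fluorescence ratio 0.5 to 1.5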
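Test system: hSENP1 catalytic domain, recombinant; Amount: 20 pM final SENP1 enzyme; Medium: Tris pH 8 buffer plus EDTA, NaCl, BME, BSA, NP40, catalase; Schedule: 50 min enzyme reaction, room temperature, light-protected; Technique: FRET fluorescence in CFP and YFP emission channels; Controls: no-enzyme wells low, DMSO-plus-enzyme wells high control.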
CSN deneddyl inh – inhibitors of human CSN-mediated cullin deneddylation | Q92905 | Purified CSN, SCF-Nedd8-OG deneddylation, fluorescence polarization | 0.38% of 360,000 active | inhibition, % at 12.5 µM;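 active means pattern-corrected inhibition above about 35%, with an unprinted fluorescence ratio check between 0.5 and 1.5, limit read from the data, passing the limit was not always enough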
Target sequence (Q92905 whole entry, looked up, one chain of several): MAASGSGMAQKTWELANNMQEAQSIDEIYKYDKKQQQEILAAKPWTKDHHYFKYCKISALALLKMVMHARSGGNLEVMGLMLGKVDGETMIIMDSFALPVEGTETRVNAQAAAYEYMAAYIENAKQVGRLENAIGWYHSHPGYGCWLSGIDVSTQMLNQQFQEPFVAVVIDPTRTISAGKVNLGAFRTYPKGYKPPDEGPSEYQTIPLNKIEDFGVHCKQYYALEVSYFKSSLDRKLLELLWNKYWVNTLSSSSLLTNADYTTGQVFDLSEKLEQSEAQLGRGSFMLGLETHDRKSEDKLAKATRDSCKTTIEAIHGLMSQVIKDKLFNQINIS
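test system = HEK293T-derived human Csn5 enzyme | amount = 0.24 nM Csn5 enzyme, final concentration | medium = Tris/NaCl/DTT buffer, pH 7.5 | schedule = 90 min reaction at room temperature | signal = FP | evaluation = inhibition of Csn5 cleavage, % | compound dosing = single dose of 12.5 µM compound with 0.25% DMSO | probe or stimulus = 10 nM SCFSkp2-Nedd8OG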
SUMO HTRF inh – SUMOylation inhibition. inhibition, % at 35 µM. 0.36% of 290,000 active. HTRF SUMOylation assay, SAE1/SAE2 + UBC9, in vitro. AID 2006. P63279; in the data active means inhibition above about 50%, passing the limit was not always enough
HNF4A DNA FP – change in binding of human HNF4 alpha to DNA | P41235 | HNF4a-FITC DNA binding, fluorescence polarization, 1 h | AID 1224865 | 0.3% of 360,000 active | activity change, % at 10 µM; in the data active means activity change above about 30%, passing the limit was not always enough
Rpn11 block – blocks the human proteasome subunit Rpn11; O00487; human 26S proteasome, Ub4-pepOG fluorescence polarization; 20S core pre-blocked with epoxomicin; calls only at 20 µM; 0.59% of 360,000 active; AID 588493;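 active means inhibition at 20 µM, scaled to each plate's controls, above about 33%, limit read from the data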
Target sequence (O00487 whole entry, looked up): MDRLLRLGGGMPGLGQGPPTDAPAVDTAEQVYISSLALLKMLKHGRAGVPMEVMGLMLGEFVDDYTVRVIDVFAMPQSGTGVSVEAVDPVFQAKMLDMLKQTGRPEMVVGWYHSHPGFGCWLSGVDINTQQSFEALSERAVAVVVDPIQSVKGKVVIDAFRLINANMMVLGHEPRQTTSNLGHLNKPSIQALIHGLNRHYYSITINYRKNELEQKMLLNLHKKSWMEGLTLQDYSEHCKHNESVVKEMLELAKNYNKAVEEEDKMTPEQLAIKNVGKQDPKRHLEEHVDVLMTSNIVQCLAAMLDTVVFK
TPT1 inh – inhibitors of Candida albicans tRNA 2'-phosphotransferase TPT1. recombinant caTPT1, FP RNA substrate dephosphorylation. inhibition, % at 5 µM. 0.81% of 300,000 active;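 active means inhibition above the mean of all tested compounds plus 3 SD, set per screening campaign, cut at about 24% in these data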
Rpn11 inh conf – confirmation of human proteasome Rpn11 inhibitors; shares compounds with Rpn11 block; purified human 26S proteasome, Ub4-pepOG fluorescence polarization; proteasome pretreated with epoxomicin; inhibition, % at 20 µM; 29% of 1,900 active
MMP-2 counter – blocks human MMP-2, flagging nonselective RPN11 hits; AID 602330; shares compounds with Rpn11 block; recombinant MMP-2, FRET peptide cleavage fluorescence; 4% of 1,900 active; inhibition, % at 20 µM;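 further: human MMP-2 activated beforehand with APMA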
Thrombin FP – blocks bovine thrombin, flagging nonselective RPN11 hits; inhibition, % at 20 µM; 13% of 1,900 active; shares compounds with Rpn11 block; bovine thrombin cleavage of Ub4-pepOG, fluorescence polarization;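 active means mean inhibition at least 40% at 20 µM, or signal 3 deviations below plate average, so some actives read negative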
Hits are given with their value; n = inactive; x = no result shown; + = active, no number. An excerpt weighted towards active compounds, which were near 1.8% of everything screened. Unless noted, no stated cut-off is given here; in the data, active means inhibition above about 40%; inactive means the rest.

SMILES	SENP1 inh	CSN deneddyl inh	SUMO HTRF inh	HNF4A DNA FP	Rpn11 block	TPT1 inh	Rpn11 inh conf	MMP-2 counter	Thrombin FP
C=CCNC(=O)c1ccc(Cn2c(=S)[nH]c3cc4c(cc3c2=O)OCO4)cc1	n	55.9	n	n	+	n	154.1	40.6	n
CNS(=O)(=O)c1ccc2nc(NC(=O)/C=C/c3ccco3)sc2c1	n	56.1	n	n	+	n	n	n	n
Clc1ccc(CN2CCC(c3nc4ccc(Cl)cc4[nH]3)CC2)cc1	n	n	n	n	+	n	n	n	n
Cc1ccc(S(=O)(=O)N(C)CC(=O)OCC(=O)NCCc2ccc(S(N)(=O)=O)cc2)cc1	n	n	x	n	n	x	x	x	x
CCC(C(=O)NC1CCCCCC1)n1nc(C)n2c(cc3occc32)c1=O (stereo not given)	n	n	n	n	n	n	x	x	x
Cc1ccc(O)c(C(=O)c2cc(C#N)c(=O)n(Cc3ccccc3)c2)c1	n	n	n	n	+	n	n	n	n
CCOC(=O)/C(C#N)=N/Nc1ccccc1OC	n	n	n	n	+	n	n	n	n
O=C(Cc1ccsc1)N1CCN(S(=O)(=O)c2cccc(F)c2)CC1	n	n	x	n	n	n	x	x	x
O=C(Nc1cccnc1)c1cccc(-c2cc3ccccc3oc2=O)c1	n	n	n	n	+	n	115.2	n	n
CCS(=O)(=O)N1Cc2ccccc2CC1C(=O)Nc1cccc(S(=O)(=O)N(C)C)c1 (stereo not given)	n	n	n	n	n	n	x	x	x
O=C(Nc1ccccc1Sc1ccccc1)C1CCCO1 (stereo not given)	n	n	n	n	n	n	x	x	x
Cc1cc2ncn(/N=C/c3ccc([N+](=O)[O-])s3)c2cc1C	n	n	n	n	+	n	n	n	n
COc1cc(C2c3sc(=O)[nH]c3SC3C(=O)N(c4ccc(Br)cc4)C(=O)C32)ccc1O (stereo not given)	n	n	n	n	n	n	x	x	x
Cc1ccc(C2C3=C(NCCN=C3c3ccccc3)C(=O)N2c2ccccc2)cc1 (stereo not given)	n	n	n	n	n	n	x	x	x
Cc1c2ccccc2cc[n+]1CCCS(=O)(=O)[O-]	n	n	n	n	n	n	x	x	x
COc1cc(/C=C2/SC(=Nc3ccc(O)cc3)NC2=O)cc(OC)c1O	n	n	n	n	+	n	n	n	n
CCc1ccc(C=C2SC(=S)N(CCCC(=O)Nc3ccc(C(=O)O)cc3)C2=O)cc1	n	n	x	n	n	x	x	x	x
CCc1ccc(/C=C2/SC(=S)N(CCC(=O)Nc3ccc(C(=O)O)cc3)C2=O)cc1	n	n	x	n	+	n	42.9	n	n
CC1(C(=O)OCC(=O)NCCNC(=O)COC(=O)C2(C)CC2(Cl)Cl)CC1(Cl)Cl (stereo not given)	n	n	n	n	n	n	x	x	x
O=C(CN1CCCC1)N/N=C/c1c(O)ccc2ccccc12	n	n	n	n	+	n	n	n	n
COc1ccc2c(c1)c1ccccc1n2C	n	n	n	n	n	n	x	x	x
CC(C)(C)NC(=O)c1ccccc1-c1nc(-c2ccccc2Cl)no1	n	n	n	n	n	n	x	x	x
O=C(O)/C=C/C(=O)Nc1ccc(Oc2ccc(NC(=O)/C=C/C(=O)O)cc2)cc1	x	x	n	x	x	n	x	x	x
CCNc1nc(Cl)nc(NCc2ccccc2)n1	n	n	n	n	+	n	n	n	n
Cc1cccc(Cl)c1OCCCCn1ccnc1	n	n	n	n	n	n	x	x	x
SMILES	SENP1 inh	CSN deneddyl inh	SUMO HTRF inh	HNF4A DNA FP	Rpn11 block	TPT1 inh	Rpn11 inh conf	MMP-2 counter	Thrombin FP
O=[N+]([O-])c1ccc2nc(CN3CCCCC3)[nH]c2c1	n	n	n	n	n	n	x	x	x
C#CCOCCOCCOCCNc1nc(N2CCN(C(=O)CCCCCCCCCCNC(=O)[C@H]([C@@H](C)CC)n3cc(CCCCN=C(N)N)nn3)CC2)nc(N2CCN(C(=O)CCCCCCCCCCNC(=O)[C@H]([C@@H](C)CC)n3cc(CCCCN=C(N)N)nn3)CC2)n1	x	x	x	x	x	n	x	x	x
Clc1cccc(CNc2nc(-c3cccnc3)nc3ccccc23)c1	n	n	n	n	+	x	n	n	n
Cc1noc(/C=C/c2ccco2)c1S(=O)(=O)N1CCC(C(=O)NC(C)c2ccccc2)CC1 (stereo not given)	n	n	n	n	+	n	n	n	n
Cc1ccc(S(=O)(=O)N2[C@@H](c3ccc(Cl)c(Cl)c3)C(C(=O)O)=C[C@H]2CC2CCCC2)cc1	n	n	x	n	+	x	n	n	n
CC(=O)C1=CCC(c2ccc(F)cc2)N(S(=O)(=O)c2ccc(C)cc2)C1 (stereo not given)	n	n	x	n	n	x	x	x	x
Cc1ccc(NC(=O)COC(=O)c2ccc(OCc3c(C)noc3C)cc2)cc1S(=O)(=O)N1CCOCC1	n	n	n	n	n	n	x	x	x
CCN=C1SC(CC(=O)NCCc2ccc(OC)c(OC)c2)C(=O)N1CC (stereo not given)	n	n	n	n	n	n	x	x	x
CCCOc1ccc(-c2nnn(CC(=O)c3c[nH]c4ccccc34)n2)cc1	n	n	n	n	+	n	n	n	n
Cc1ccc(O)c(C(=O)c2cnn(C(=O)COc3ccc(Cl)cc3)c2)c1	n	n	n	n	+	n	n	n	n
CC(=O)n1cc([C@H]2C=C(C(=O)Nc3ccccc3)O[C@@H](OCc3ccc(CO)cc3)C2)c2ccccc21	n	n	n	n	+	n	43.6	n	n
Cc1ccc(CN(C(=O)c2csnn2)C(C(=O)NC2CCCC2)c2ccc(C)o2)cc1 (stereo not given)	n	n	n	n	n	n	x	x	x
O=c1[nH]c(/C=C/c2ccccc2Cl)nc2ccccc12	n	n	n	79.5	+	n	n	n	n
O=C(CCCN1C(=O)/C(=C\c2cccs2)SC1=S)NNC(=O)c1ccncc1	n	n	n	n	n	n	x	x	x
CC(C)NC(=O)c1onc(CSc2ccccc2F)c1C(=O)O	n	n	n	n	n	n	x	x	x
Cc1nc(N)sc1-c1csc(Nc2ccc(S(N)(=O)=O)cc2)n1	n	n	n	n	+	x	n	n	n
O=C(N/N=C/c1cccc([N+](=O)[O-])c1)c1cc(-c2ccc3c4c(cccc24)CC3)n[nH]1	n	n	n	n	n	n	x	x	x
CCN(C(=O)c1cccs1)c1nc(-c2ccc(OC)cc2)cs1	n	n	n	n	n	n	x	x	x
CCOc1ccc(NC(=S)N2C3CCCC2CC(NC(=O)C2CC2)C3)cc1 (stereo not given)	n	n	n	n	n	n	x	x	x
CC(=O)c1cccc(NC(=O)C2CC(=O)N(c3cccc(C)c3C)C2)c1 (stereo not given)	n	n	n	n	+	n	n	n	n
CCN1C(=O)c2cccc3c(NC(=O)c4ccc(S(=O)(=O)N5CCOCC5)cc4)ccc1c23	n	n	n	n	+	n	n	n	n
Fc1ccccc1NC(=S)N(CCN1CCCCCC1)Cc1cccs1	n	n	n	n	n	n	x	x	x
CCOC(=O)C1=C(C)Nc2sc(C(=O)c3ccc(C)cc3)c(N)c2C1c1ccc(C(=O)OC)cc1 (stereo not given)	n	n	n	n	+	n	n	40.8	n
